Experimental data as given in ChEMBL document CHEMBL5356938, “Enhancing allosteric inhibition of dihydrodipicolinate synthase through the design and synthesis of novel dimeric compounds” (RSC Med Chem, 2023).

Columns and labels:
[1] = Inhibition of Escherichia coli DHDPS using ASA as substrate assessed as NADPH oxidation to NADP+ preincubated with compound for 12 mins in the presence of NADPH followed by substrate addition by UV/Vis spectrophotometric analysis
Method in brief: (§1)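 Coupled DHDPS–DHDPR assay with final 250 mM HEPES pH 8.0, 0.2 mM NADPH, 1 mM pyruvate, 0.125 mM ASA, 0.0009 mM E. coli DHDPR, 0.00008 mM DHDPS, 0.05% Tween 20 and varied inhibitor. Enzymes, pyruvate, buffer and NADPH were held at 30 °C for 12 min, then ASA was added. NADPH oxidation was followed at 340 nm and 30 °C. Initial rates came from the linear A340 slope, run in triplicate, and were used for IC50.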

[2] = target: T1, 4-hydroxy-tetrahydrodipicolinate synthase 1, chloroplastic (Arabidopsis thaliana, UniProt Q9LZX6); test: Inhibition of Arabidopsis thaliana DHDPS1; method in brief: as §1
T1 sequence (Q9LZX6 whole entry): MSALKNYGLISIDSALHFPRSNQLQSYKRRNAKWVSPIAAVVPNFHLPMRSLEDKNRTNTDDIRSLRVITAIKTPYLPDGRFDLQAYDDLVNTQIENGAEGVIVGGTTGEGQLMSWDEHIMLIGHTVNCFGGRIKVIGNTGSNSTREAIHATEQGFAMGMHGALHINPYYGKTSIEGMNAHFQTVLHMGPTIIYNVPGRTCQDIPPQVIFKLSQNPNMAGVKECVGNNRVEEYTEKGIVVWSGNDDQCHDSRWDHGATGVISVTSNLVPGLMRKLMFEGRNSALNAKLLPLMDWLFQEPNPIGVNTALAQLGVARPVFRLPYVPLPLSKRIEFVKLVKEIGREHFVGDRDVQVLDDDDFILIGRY

[3] = target: T2, 4-hydroxy-tetrahydrodipicolinate synthase 2, chloroplastic (Arabidopsis thaliana, UniProt Q9FVC8); test: Inhibition of Arabidopsis thaliana DHDPS2; method in brief: as §1
T2 sequence (Q9FVC8 whole entry): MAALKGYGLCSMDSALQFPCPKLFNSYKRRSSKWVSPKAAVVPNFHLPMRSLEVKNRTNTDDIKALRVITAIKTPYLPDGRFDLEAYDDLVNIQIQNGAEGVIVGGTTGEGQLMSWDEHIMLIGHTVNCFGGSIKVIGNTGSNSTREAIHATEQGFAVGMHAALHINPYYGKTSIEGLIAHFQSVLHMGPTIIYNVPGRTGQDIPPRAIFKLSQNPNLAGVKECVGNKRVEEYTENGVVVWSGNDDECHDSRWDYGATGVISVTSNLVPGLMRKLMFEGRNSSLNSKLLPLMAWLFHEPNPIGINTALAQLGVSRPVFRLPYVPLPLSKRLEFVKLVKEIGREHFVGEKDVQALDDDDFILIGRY

Structure (SMILES) | IC50 [1] [µM] | IC50 [2] [µM] | IC50 [3] [µM]
COc1ccc(/C=C2\SC(=O)N([C@@H](CC[C@@H](C(=O)O)N3C(=O)S/C(=C\c4ccc(OC)cc4)C3=O)C(=O)O)C2=O)cc1 (racemic) | 19.7 |  | 
COc1ccc(/C=C2\SC(=O)N(C(CCCC(C(=O)O)N3C(=O)S/C(=C\c4ccc(OC)cc4)C3=O)C(=O)O)C2=O)cc1 (stereo unspecified) | 40.6 |  | 
COc1ccc(/C=C2\SC(=O)N([C@H](C[C@@H](C(=O)O)N3C(=O)S/C(=C\c4ccc(OC)cc4)C3=O)C(=O)O)C2=O)cc1 | 9.95 | 35.6 | 33.9
CCOC(=O)C(Br)CCC(Br)C(=O)OCC (stereo unspecified) | 77.4 |  | 
COc1ccc(/C=C2\SC(=O)N([C@H](CC[C@@H](C(=O)O)N3C(=O)S/C(=C\c4ccc(OC)cc4)C3=O)C(=O)O)C2=O)cc1 | 42 |  | 

Results, then the molecule that gave them:

IC50 [1] [µM] | IC50 [2] [µM] | IC50 [3] [µM] | Structure (SMILES)
47 | 66.2 | 66 | COc1ccc(/C=C2\SC(=O)N(CC(=O)O)C2=O)cc1
30.4 |  |  | COc1ccc(/C=C2\SC(=O)N([C@H](C[C@H](C(=O)O)N3C(=O)S/C(=C\c4ccc(OC)cc4)C3=O)C(=O)O)C2=O)cc1 (racemic)
